Activity calls are given as the source filed them. The rule behind the calls is not given here.
Assays:
[1] = target: T1, Quinolone resistance protein NorA (Staphylococcus aureus) (UniProt P0A0J7); experiment: Inhibition of NorA in Staphylococcus aureus 1199B assessed as minimum concentration required to effectively reduce ciprofloxacin MIC by four fold by broth checkerboard microdilution method
T1 sequence (whole entry): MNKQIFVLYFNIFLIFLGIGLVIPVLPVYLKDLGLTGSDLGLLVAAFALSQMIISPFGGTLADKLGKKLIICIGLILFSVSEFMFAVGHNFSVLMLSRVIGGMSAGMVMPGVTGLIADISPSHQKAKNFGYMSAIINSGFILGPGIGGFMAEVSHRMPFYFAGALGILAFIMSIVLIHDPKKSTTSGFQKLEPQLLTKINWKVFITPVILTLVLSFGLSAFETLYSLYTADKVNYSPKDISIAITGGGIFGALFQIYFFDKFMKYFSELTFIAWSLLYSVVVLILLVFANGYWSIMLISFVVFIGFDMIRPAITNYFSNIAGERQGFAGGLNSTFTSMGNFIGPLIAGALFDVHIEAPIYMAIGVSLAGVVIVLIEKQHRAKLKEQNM
Procedure, shortened: (§1)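 Broth checkerboard microdilution in cation-adjusted Mueller–Hinton broth. Compounds tested at seven concentrations (50-0.7 μg/mL) against twofold serial dilutions of ciprofloxacin (32-0.06 μg/mL). MEC is the minimum concentration that lowers the ciprofloxacin MIC fourfold. Piperine and SK-20 served as reference EPIs.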

Staphylococcus aureus [2] = experiment: Potentiation of ciprofloxacin-induced antibacterial activity in Staphylococcus aureus 1199 assessed as reduction in ciprofloxacin MIC at 0.8 to 50 ug/ml by broth checkerboard microdilution method relative to control; type: functional; procedure, shortened: as §1
Staphylococcus aureus [3] = experiment: Potentiation of ciprofloxacin-induced antibacterial activity in norA-deleted Staphylococcus aureus K1758 assessed as reduction in ciprofloxacin MIC at 0.8 to 50 ug/ml by broth checkerboard microdilution method relative to control; type: functional; procedure, shortened: as §1
Staphylococcus aureus [4] = experiment: Growth inhibition of Staphylococcus aureus 1199 at 50 ug/ml by broth microdilution method; type: organism-based
Staphylococcus aureus [5] = experiment: Growth inhibition of norA-deleted Staphylococcus aureus K1758 at 50 ug/ml by broth microdilution method; type: organism-based
Procedure, shortened: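 MIC determined by broth microdilution in cation-adjusted Mueller–Hinton broth following CLSI guidelines. MIC is the lowest concentration giving no visible growth.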

[6] = target: T1, Quinolone resistance protein NorA (Staphylococcus aureus); experiment: Inhibition of NorA in Staphylococcus aureus 1199B assessed as reduction in ethidium bromide efflux at 50 uM measured after 5 mins by fluorescence assay relative to control
Procedure, shortened: (§2)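 SA-1199B grown on tryptone soya agar. Ethidium bromide efflux followed by fluorescence (excitation 530 nm, emission 600 nm) over 5 min with compound at 0–50 μM. Run in triplicate. Percent inhibition calculated from mean values against the no-inhibitor control.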

[7] = target: T1, Quinolone resistance protein NorA (Staphylococcus aureus); experiment: Inhibition of NorA in Staphylococcus aureus 1199B assessed as reduction in ethidium bromide efflux at 50 uM measured over 5 mins interval for 30 mins by fluorescence assay relative to control
[8] = target: T1, Quinolone resistance protein NorA (Staphylococcus aureus); experiment: Inhibition of NorA in Staphylococcus aureus 1199B assessed as assessed as potentiation of ciprofloxacin-induced antibacterial activity by measuring reduction in ciprofloxacin MIC at 25 to 50 ug/ml by broth checkerboard microdilution method relative to control; procedure, shortened: as §1
HepG2 = experiment: Cytotoxicity against human HepG2 cells assessed as reduction in cell viability at 100 uM after 24 hrs by MTT assay; type: cell-based; conditions: hepg2, 24 h
Procedure, shortened: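 HepG2 monolayer (1×10^6 cells/well) in high-glucose DMEM exposed to 50 and 100 μM in triplicate for 24 h at 37°C, 5% CO2. MTT added, then formazan absorbance read at 570 nm. Percent cytotoxicity calculated against tamoxifen positive control (10 and 20 µg/mL) and untreated healthy cells.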

[9] = target: T1, Quinolone resistance protein NorA (Staphylococcus aureus); experiment: Inhibition of NorA Staphylococcus aureus 1199B assessed as reduction in ethidium bromide efflux at 6.25 to 50 uM measured at 5 mins interval for 30 mins by fluorescence assay relative to control
[10] = target: T1, Quinolone resistance protein NorA (Staphylococcus aureus); experiment: Inhibition of NorA in Staphylococcus aureus 1199B assessed as […] at 25 uM measured at 5 mins interval for 60 mins by fluorescence assay relative to control; conditions: in the assay text read “for 30 mins” for “for 60 mins”
Procedure, shortened: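 Ethidium bromide accumulation measured in SA-1199B cells preloaded with ethidium bromide, with compound at 25 μM. Fluorescence gain (excitation 530 nm, emission 600 nm) recorded at 5-min intervals.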

[11] = target: T1, Quinolone resistance protein NorA (Staphylococcus aureus); experiment: Inhibition of NorA Staphylococcus aureus 1199B assessed as reduction in ethidium bromide efflux at 6.25 to 50 uM measured after 5 mins by fluorescence assay relative to control; procedure, shortened: as §2
Staphylococcus aureus [12] = experiment: Potentiation of ciprofloxacin-induced antibacterial activity in Staphylococcus aureus 1199 assessed as minimum concentration required to effectively reduce ciprofloxacin MIC by four fold by broth checkerboard microdilution method; type: functional; conditions: read-out: MEC; procedure, shortened: as §1

Row | MEC [1] [µg/mL] | inhibition [6] [%] | inhibition [7] [%] | fold change (FC) [8] | inhibition [9] | inhibition [10] | inhibition [11] [%] | Structure (SMILES) | fold change (FC) (Staphylococcus aureus [2]) | fold change (FC) (Staphylococcus aureus [3]) | growth inhibition (GI) (Staphylococcus aureus [4]) | growth inhibition (GI) (Staphylococcus aureus [5]) | Activity (HepG2) | minimal effective concentration (Staphylococcus aureus [12]) [µg/mL]
1 | > 50 |  |  |  |  |  |  | COC(=O)CNC(=O)/C=C/C1=C(Cl)c2ccccc2CC1 | 0 | 0 | Non-Toxic | Non-Toxic |  | 
2 | 25 |  |  |  |  |  |  | COC(=O)CCNC(=O)/C=C/C1=C(Cl)c2ccccc2CC1 | 0 | 0 | Non-Toxic | Non-Toxic |  | 
3 | > 50 |  |  |  |  |  |  | COC(=O)CCCNC(=O)/C=C/C1=C(Cl)c2ccccc2CC1 | 0 | 0 | Non-Toxic | Non-Toxic |  | 
4 | 12.5 | 56.2 |  |  |  |  |  | COC(=O)[C@H](CC(C)C)NC(=O)/C=C/C1=C(Cl)c2ccccc2CC1 | 2 | 0 | Non-Toxic | Non-Toxic |  | 
5 | 25 |  |  |  |  |  |  | COC(=O)[C@H](C)NC(=O)/C=C/C1=C(Cl)c2ccccc2CC1 | 0 | 0 | Non-Toxic | Non-Toxic |  | 
6 | 12.5 | 41.4 |  |  |  |  |  | COC(=O)C(C)(C)NC(=O)/C=C/C1=C(Cl)c2ccccc2CC1 | 0 | 0 | Non-Toxic | Non-Toxic |  | 
7 | 3.12 | 67.2 |  |  |  |  | 67.2 | COC(=O)[C@@H](NC(=O)/C=C/C1=C(Cl)c2ccccc2CC1)C(C)C | 2 | 0 | Non-Toxic | Non-Toxic |  | 
8 | 12.5 | 58.2 |  |  |  |  |  | CC[C@@H](C)[C@H](NC(=O)/C=C/C1=C(Cl)c2ccccc2CC1)C(=O)OC | 2 | 0 | Non-Toxic | Non-Toxic |  | 

Further lines, the molecule ahead of its results:

Row | Structure (SMILES) | MEC [1] [µg/mL] | inhibition [6] [%] | inhibition [7] [%] | fold change (FC) [8] | inhibition [9] | inhibition [10] | inhibition [11] [%] | fold change (FC) (Staphylococcus aureus [2]) | fold change (FC) (Staphylococcus aureus [3]) | growth inhibition (GI) (Staphylococcus aureus [4]) | growth inhibition (GI) (Staphylococcus aureus [5]) | Activity (HepG2) | minimal effective concentration (Staphylococcus aureus [12]) [µg/mL]
9 | COC(=O)[C@H](Cc1ccc(O)cc1)NC(=O)/C=C/C1=C(Cl)c2ccccc2CC1 | 1.5 |  | 85.2 | 16 | > 80% | Active |  | 4 | 0 | Non-Toxic | Non-Toxic | Non-Toxic | 
10 | CCC(/C=C/C(=O)N1CCCCC1)=C\c1ccc2c(c1)OCO2 | 6.25 |  | 68.8 |  |  |  |  | 4 | 0 | Non-Toxic | Non-Toxic |  | 
11 | COC(=O)[C@H](Cc1c[nH]c2ccccc12)NC(=O)/C=C/C1=C(Cl)c2ccccc2CC1 | 1.5 |  | 83.9 | 16 | > 80% | inactive |  | 4 | 0 | Non-Toxic | Non-Toxic | Non-Toxic | 
12 | COC(=O)CC1(NC(=O)/C=C/C2=C(Cl)c3ccccc3CC2)CCC(C(C)(C)C)CC1 (configuration not stated) | > 50 |  |  |  |  |  |  | 0 | 0 | Non-Toxic | Non-Toxic |  | 
13 | COC(=O)[C@H](Cc1ccccc1)NC(=O)/C=C/C1=C(Cl)c2ccccc2CC1 | 12.5 | 48 |  |  |  |  |  | 0 | 0 | Non-Toxic | Non-Toxic |  | 
14 | COC(=O)CC1(NC(=O)/C=C/C2=C(Cl)c3ccccc3CC2)CCCCC1 | > 50 |  |  |  |  |  |  | 0 | 0 | Non-Toxic | Non-Toxic |  | 
15 | COC(=O)[C@@H]1CCCN1C(=O)/C=C/C1=C(Cl)c2ccccc2CC1 | 6.25 | 80.3 |  |  |  |  | > 80 | 2 | 0 | Non-Toxic | Non-Toxic |  | 50
16 | COC(=O)[C@H]1[C@H]2C[C@@H]3c4[nH]c5cc(OC)ccc5c4CCN3C[C@H]2C[C@@H](OC(=O)c2cc(OC)c(OC)c(OC)c2)[C@@H]1OC [RESERPINE] |  |  |  |  | Active | Active |  | 2 | 0 | Non-Toxic | Non-Toxic |  | 
17 | COC(=O)[C@H]1CCCN1C(=O)/C=C/C1=C(Cl)c2ccccc2CC1 | 12.5 | 52.6 |  |  |  |  |  | 0 | 0 | Toxic | Toxic |  | 
